Seven compounds from ChEMBL document CHEMBL1154634, “Tea catechins inhibit hepatocyte growth factor receptor (MET kinase) activity in human colon cancer cells: kinetic and molecular docking studies” (J Med Chem, 2009) can be followed below.

Calls of active or inactive are those of the source. The rule behind the calls is not given here.

Data set [1] addresses T1, Hepatocyte growth factor receptor (Homo sapiens, UniProt P08581). Nature of the data set: Inhibition of MET kinase. A digest of the protocol: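 Cell-free MET kinase activity assay run over a range of inhibitor concentrations; IC50 taken as the concentration giving 50% inhibition of kinase activity; data as mean ± SD, n = 3.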
For data set [2], the target named is T1, Hepatocyte growth factor receptor. Nature of the data set: Inhibition of hepatocyte growth factor-induced MET phosphorylation in human HCT116 cells at 5 uM after 30 mins by immunoblot. Type of data set: cell-based. A digest of the protocol:
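Whole-cell lysates immunoblotted for phospho-MET and total MET, with β-actin as loading control; densitometry with phospho-MET normalized to total MET.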

The subject of a further data set is Mus musculus. Briefly: Plasma concentration in po dosed mouse. Type of data set: ADME, organism-based. The note with it: in vivo.
For another data set, the system named is Homo sapiens. Briefly: Plasma concentration in po dosed human. The note with it: in vivo. Type of data set: ADME, organism-based.
The target in data set [3] is T1, Hepatocyte growth factor receptor. Briefly: Inhibition of MET kinase by Dixon plot analysis. An outline of the steps:
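MET kinase activity measured at several inhibitor concentrations; Dixon plot (1/V versus [I]) and Cornish-Bowden plot ([S]/V versus [I]) used to assign inhibition type; Ki derived by linear regression of the Dixon plot.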

T1 sequence (P08581 whole entry): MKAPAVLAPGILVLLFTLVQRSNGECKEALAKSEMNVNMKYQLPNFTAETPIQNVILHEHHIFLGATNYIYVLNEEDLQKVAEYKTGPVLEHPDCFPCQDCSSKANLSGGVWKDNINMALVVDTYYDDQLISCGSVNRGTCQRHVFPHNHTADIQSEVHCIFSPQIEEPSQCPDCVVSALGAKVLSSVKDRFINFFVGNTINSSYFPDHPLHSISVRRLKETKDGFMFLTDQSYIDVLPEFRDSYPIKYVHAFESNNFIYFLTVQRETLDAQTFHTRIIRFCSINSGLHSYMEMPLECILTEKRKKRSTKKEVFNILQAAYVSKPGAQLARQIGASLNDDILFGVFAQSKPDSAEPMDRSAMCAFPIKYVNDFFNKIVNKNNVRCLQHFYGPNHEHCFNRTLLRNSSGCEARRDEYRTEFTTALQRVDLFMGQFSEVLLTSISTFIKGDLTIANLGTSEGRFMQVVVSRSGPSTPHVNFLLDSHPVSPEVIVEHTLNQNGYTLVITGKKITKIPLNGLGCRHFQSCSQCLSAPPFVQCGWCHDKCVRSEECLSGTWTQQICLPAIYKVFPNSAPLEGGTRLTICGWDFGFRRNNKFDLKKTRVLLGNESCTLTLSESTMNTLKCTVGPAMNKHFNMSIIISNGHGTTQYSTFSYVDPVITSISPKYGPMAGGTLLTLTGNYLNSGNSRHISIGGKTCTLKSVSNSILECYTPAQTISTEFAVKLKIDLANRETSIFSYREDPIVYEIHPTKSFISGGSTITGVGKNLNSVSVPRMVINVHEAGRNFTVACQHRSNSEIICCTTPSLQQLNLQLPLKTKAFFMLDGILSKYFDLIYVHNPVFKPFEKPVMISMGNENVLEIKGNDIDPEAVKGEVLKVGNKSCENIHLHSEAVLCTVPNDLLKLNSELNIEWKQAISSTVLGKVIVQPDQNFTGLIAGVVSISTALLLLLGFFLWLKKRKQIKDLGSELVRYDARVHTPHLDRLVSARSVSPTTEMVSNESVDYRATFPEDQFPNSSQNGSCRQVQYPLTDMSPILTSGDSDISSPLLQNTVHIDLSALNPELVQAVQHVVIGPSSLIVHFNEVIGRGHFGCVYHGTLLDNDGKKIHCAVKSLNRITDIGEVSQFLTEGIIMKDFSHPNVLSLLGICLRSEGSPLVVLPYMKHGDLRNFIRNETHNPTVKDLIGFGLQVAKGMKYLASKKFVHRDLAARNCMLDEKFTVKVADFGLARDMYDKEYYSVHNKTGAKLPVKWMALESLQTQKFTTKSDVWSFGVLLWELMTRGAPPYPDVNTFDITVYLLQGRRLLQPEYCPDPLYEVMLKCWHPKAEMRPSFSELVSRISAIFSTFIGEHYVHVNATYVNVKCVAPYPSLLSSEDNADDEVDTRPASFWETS

`O=C(O)c1cc(O)c(O)c(O)c1`: in data set [1], the inhibition entry was “inactive”. Regarding `Oc1cc(O)c2c(c1)O[C@H](c1ccc(O)c(O)c1)[C@H](O)C2`, the inhibition entry in data set [1] is “inactive”. Turning to `Oc1cc(O)c2c(c1)O[C@@H](c1ccc(O)c(O)c1)[C@H](O)C2`, the inhibition result in data set [1] was “inactive”. Turning to `O=C(O[C@@H]1Cc2c(O)cc(O)cc2O[C@H]1c1cc(O)c(O)c(O)c1)c1cc(O)c(O)c(O)c1` [GALLOCATECHIN GALLATE], the inhibition result in data set [2] is “Active”. Moreover, the IC50 in data set [1] stood at 10 µM. Take `O=C(O[C@@H]1Cc2c(O)cc(O)cc2O[C@@H]1c1cc(O)c(O)c(O)c1)c1cc(O)c(O)c(O)c1` [EPIGALOCATECHIN GALLATE]: the concentration came out at 9 µM in the data set on Mus musculus and 7.5 µM with Homo sapiens. In data set [3], this compound registered an inhibition constant Ki of 3.3 µM. Also, the inhibition result in data set [2] is “Active”. The same compound gave a concentration for half-maximal inhibition (IC50) in data set [1] of 10 µM. As to `O=C(O[C@@H]1Cc2c(O)cc(O)cc2O[C@@H]1c1ccc(O)c(O)c1)c1cc(O)c(O)c(O)c1` [EPICATECHIN GALLATE], the inhibition result in data set [2] is “Active”. In data set [1], this compound had an IC50 of 10 µM.

Turning to `Oc1cc(O)c2c(c1)O[C@H](c1cc(O)c(O)c(O)c1)[C@H](O)C2`, in data set [1], the inhibition result is “inactive”.
